Screens from PubChem BioAssay.
Tn7 DDE FP – DD(E)-Tn7 binding inhibition, primary FP screen | AID 720508 | FP displacement of FITC-Tn7 peptide from fibrin DD(E); 0% = median of compound wells per plate | P02675 | inhibition, % at 8.3 µM | 0.13% of 370,000 active;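 active means inhibition above the mean of compounds falling within the control limits plus 3 SD of them, cut at about 14% in these data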
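Test system: human clot-derived fibrin DD(E) complex / Quantity: 2 µM final DD(E) protein / Incubation: 10 min plus 3 h, room temperature / Measured by: fluorescence polarization / Benchmarks: high control of 10 µM Aha-Tn7 peptide / Replicates: singlicate testing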
PLCb3 inh – PLC-beta3 (human) inhibition, primary screen; Q01970; Purified PLC-beta3, fluorogenic substrate, fluorescence; inhibition, % at 12.2 µM; 0.18% of 370,000 active; in the data active means inhibition above about 11%
Target sequence (Q01970 whole entry, looked up): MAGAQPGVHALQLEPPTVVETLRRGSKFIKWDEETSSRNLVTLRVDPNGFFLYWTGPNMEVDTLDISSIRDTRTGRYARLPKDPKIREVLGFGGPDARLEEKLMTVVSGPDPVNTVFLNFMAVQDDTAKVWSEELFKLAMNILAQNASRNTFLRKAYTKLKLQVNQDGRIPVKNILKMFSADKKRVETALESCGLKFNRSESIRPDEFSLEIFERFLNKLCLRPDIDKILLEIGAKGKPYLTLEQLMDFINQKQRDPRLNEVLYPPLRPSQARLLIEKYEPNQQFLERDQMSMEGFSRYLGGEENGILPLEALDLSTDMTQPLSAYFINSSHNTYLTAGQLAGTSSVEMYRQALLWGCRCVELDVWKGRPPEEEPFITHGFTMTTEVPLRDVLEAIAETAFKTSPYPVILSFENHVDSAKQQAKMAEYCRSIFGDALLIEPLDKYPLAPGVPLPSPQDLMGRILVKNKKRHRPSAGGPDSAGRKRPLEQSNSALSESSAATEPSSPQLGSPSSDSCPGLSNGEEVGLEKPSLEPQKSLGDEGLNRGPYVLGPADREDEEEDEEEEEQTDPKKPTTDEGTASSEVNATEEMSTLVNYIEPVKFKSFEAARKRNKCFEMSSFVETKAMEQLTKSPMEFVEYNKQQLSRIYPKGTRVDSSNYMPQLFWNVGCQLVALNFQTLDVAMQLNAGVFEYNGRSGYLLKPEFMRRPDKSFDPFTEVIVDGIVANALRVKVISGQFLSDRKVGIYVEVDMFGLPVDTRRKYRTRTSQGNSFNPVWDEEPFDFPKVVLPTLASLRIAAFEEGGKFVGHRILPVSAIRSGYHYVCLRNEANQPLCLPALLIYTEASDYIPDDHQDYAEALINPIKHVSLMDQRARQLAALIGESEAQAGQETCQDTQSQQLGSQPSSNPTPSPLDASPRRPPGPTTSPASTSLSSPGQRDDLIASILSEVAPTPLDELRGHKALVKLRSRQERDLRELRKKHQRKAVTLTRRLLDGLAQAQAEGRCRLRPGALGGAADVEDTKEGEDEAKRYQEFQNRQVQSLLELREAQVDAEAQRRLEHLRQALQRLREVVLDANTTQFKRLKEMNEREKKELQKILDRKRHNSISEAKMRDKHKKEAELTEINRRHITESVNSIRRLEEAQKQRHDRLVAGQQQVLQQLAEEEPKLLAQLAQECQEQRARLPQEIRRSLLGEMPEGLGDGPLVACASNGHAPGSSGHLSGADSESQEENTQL
PLC-gamma1 inh – blocks human PLC-gamma1 enzyme activity; purified PLC-gamma1, fluorogenic substrate, fluorescence; inhibition, % at 12.2 µM; P19174; 0.84% of 370,000 active
NRP1-CendR mod – alters CendR peptide binding to human NRP-1 | O14786 | FAM-RPARPAR peptide binding to NRP-1, fluorescence polarization | AID 602438 | 0.85% of 360,000 active | inhibition, % at 25 µM;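 active means inhibition or corrected inhibition above about 18%, plus a signal ratio from 0.5 to 1.5, limit read from the data, passing the limit was not always enough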
KLK7 zymogen act – proKLK7 (human) activation, primary screen; purified proKLK7, EDANS-DABCYL substrate fluorescence; 100% is mature enzyme control, 0% vehicle; activation, % at 7 µM; 0.9% of 370,000 active;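 active means activation above the mean of all tested compounds plus 3 SD, computed per campaign excluding outliers beyond control limits, cut at about 13% in these data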
DDE Tn6 FP inh – disrupts Tn6 cyclic peptide binding to fibrin D-Dimer-E complex. P02675. Fibrin DD(E) TRITC-Tn6 fluorescence polarization displacement. inhibition, % at 8.3 µM. 0.21% of 370,000 active. AID 720509;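 active means inhibition above a per-campaign cutoff: mean of compounds within control limits plus 3 SD, cut at about 15% in these data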
PLCg1 ctr – inhibits human PLC-gamma1 in PLC-beta3 counter-screen; purified PLC-gamma1, fluorogenic substrate, fluorescence; 3.1% of 3,300 active; shares compounds with PLC-gamma1 inh; AID 743258; inhibition, % at 12.3 µM
PLCb3 confirm – confirmation of human PLC-beta3 inhibitors | AID 743261 | inhibition, % at 12.3 µM | 1% of 3,300 active | shares compounds with PLC-gamma1 inh | purified PLC-beta3, fluorogenic substrate fluorescence; in the data active means inhibition above about 11%
Each line names hits and unclear results; the compound was inactive in the other large screens (follow-up assays come after a bar, where shown). Most compounds without a hit are left out; they make up all but 3% or so of the library. Unless noted, no stated cut-off is given here; in the data, active means inhibition above about 9.5%; inactive means the rest.

COc1ccc(S(=O)(=O)NCC(=O)NCc2cc(=O)n(C)c(=O)n2C)cc1C	PLC-gamma1 inh 9.9 | PLCg1 ctr inactive | PLCb3 confirm inactive
Cc1[nH]c2ccccc2c1N=Nc1cc(C(=O)O)cc(C(=O)O)c1	PLC-gamma1 inh 11.0 | PLCg1 ctr inactive | PLCb3 confirm inactive
O=S1(=O)c2ccc(N3CCCC3)cc2Oc2ccccc2CN1Cc1cn(Cc2ccccc2C(F)(F)F)nn1	none (no result: NRP1-CendR mod)
CCOC(=O)CC[C@H]1CC[C@]2(CCCN(Cc3ccccc3)C2)O1	none (no result: NRP1-CendR mod)
O=c1oc2ccc(NS(=O)(=O)c3cccc4cccnc34)cc2s1	PLC-gamma1 inh 10 | PLCg1 ctr inactive | PLCb3 confirm inactive
Cc1cccc(NC(=O)CCc2ccccc2)c1C	PLC-gamma1 inh 11.7 | PLCg1 ctr inactive | PLCb3 confirm inactive
O=C(CSc1ccc(F)cc1)NC(=O)NCc1ccccc1	PLC-gamma1 inh 10 | PLCg1 ctr inactive | PLCb3 confirm inactive
C=CCN(Cc1ccc(Cl)s1)C(=O)c1ccc(F)c(S(=O)(=O)N2CCOCC2)c1	PLC-gamma1 inh 79.6 | PLCg1 ctr inactive | PLCb3 confirm inactive
COc1ccc(NC(=O)CSc2nnc(C)n2C2CC2)cc1S(=O)(=O)N1CCOCC1	PLC-gamma1 inh 9.8 | PLCg1 ctr inactive | PLCb3 confirm inactive
O=S1(=O)CC2c3ccc(F)cc3CN2CN1CCc1ccccc1 (configuration not stated)	none (no result: NRP1-CendR mod)
COc1ccc(S[C@]2(C(=O)N3CCN(C(C)=O)CC3)CC(=O)N(C(=O)c3ccccc3)[C@@H]2c2ccc(OC)cc2)cc1	none (no result: NRP1-CendR mod)
O=C(c1ccc(-c2cccc(C(F)(F)F)c2)o1)N1CCN(c2ccccc2O)CC1	none
COC(=O)[C@]12C[C@H](CC(=O)NCCc3ccccc3OC)C(=O)N(Cc3cccc4ccccc34)C1=C[C@H](C1CCCC1)O[C@@H]2C	none (no result: NRP1-CendR mod)
COc1ccc(C(=O)Nc2ccccc2C(=O)N2CCOCC2)cc1OC	PLC-gamma1 inh 9.8 | PLCg1 ctr inactive | PLCb3 confirm inactive
CN(C)c1ccc(/C=N/NC(N)=S)cc1[N+](=O)[O-]	PLC-gamma1 inh 15.8 | PLCg1 ctr inactive | PLCb3 confirm inactive
O=C(Nc1ccc(Br)cc1)OC1CC2CC1[C@H]1CCCCN1[C@H]2Cc1ccccc1 (some centres not stated)	none (no result: NRP1-CendR mod)
N#CCC1(O)C(=O)Nc2ccccc21 (configuration not stated)	none (no result: NRP1-CendR mod)
COCCCNc1nc2c(c(=O)[nH]c(=O)n2C)n1CC(O)COc1ccccc1 (configuration not stated)	none
O=S1(=O)c2ccc(N3CCC[C@@H]3CO)cc2OCCCN1C1CC1	none (no result: NRP1-CendR mod)
Cc1cccn2cc(CCNC(=O)c3ccco3)nc12	none
Cc1cccc(Cn2cc(COC(=O)NCC(C)C)nn2)c1	none (no result: NRP1-CendR mod)
CCCS(=O)(=O)NC(=O)C1(C)CCN(C(=O)c2cc(C)on2)C1 (configuration not stated)	PLC-gamma1 inh 9.5 | PLCg1 ctr inactive | PLCb3 confirm inactive
CC1=C2NC(N)=[N+](Cc3ccc4c(c3)OCO4)CC2n2c(=O)n(-c3ccccc3)c(=O)n2C1 (configuration not stated)	none (no result: NRP1-CendR mod)
COc1ccc(NC(=O)CCCCCN2C(=O)CCC2=O)cc1Cl	none
COc1ccc(CCNC(=O)c2cc3ccccn3n2)cc1	none (no result: NRP1-CendR mod)
COCCC(=O)N1CCC(Oc2ccc(C(=O)N3CCCC(OC)C3)cc2)CC1 (configuration not stated)	PLCb3 inh 12 | PLCg1 ctr inactive | PLCb3 confirm inactive
C[C@H](CO)N1C[C@H](C)[C@@H](CN(C)C(=O)c2ccccc2)OCc2cn(nn2)CCCC1=O	PLCb3 inh 11 | PLCg1 ctr inactive | PLCb3 confirm inactive
COc1ccc(CNC(=O)c2cc(S(=O)(=O)N3CCCCC3)ccc2Cl)cc1OC	PLCb3 inh 13.1 | PLCg1 ctr inactive | PLCb3 confirm inactive
CC1=[N+]([O-])C(C)(C)CC(C)(C)c2ccccc21	PLCb3 inh 11.7 | PLCg1 ctr inactive | PLCb3 confirm inactive
COc1ccc(CCNC(=O)C(=O)NN=C2CCCCCCC2)cc1OC	none
Cc1cc(SCC(=O)OCC(=O)N2CCN(C(=O)c3ccco3)CC2)c(C)cc1Br	none
O=C(CSc1nc(=O)n(Cc2ccccn2)c2c1CCC2)Nc1ccc(F)cc1F	PLC-gamma1 inh 13 | PLCg1 ctr inactive | PLCb3 confirm inactive
C/C(=N\Nc1ccc([N+](=O)[O-])cc1[N+](=O)[O-])C(C)(C)C(C(=O)O)C(=O)O	PLC-gamma1 inh 10.7 | PLCg1 ctr inactive | PLCb3 confirm inactive
N/C(=N\NS(=O)(=O)c1ccccc1)c1ccccn1	none
O=C(NCCCN1CCOCC1)C(=O)NCCc1ccccc1	PLC-gamma1 inh 12 | PLCg1 ctr inactive | PLCb3 confirm inactive
OC(CN1C2=NCCN2c2ccccc21)c1ccccc1 (configuration not stated)	none
O=C(c1cccs1)N1CC[C@H]2[C@H](CCCN2Cc2cc(F)cc(F)c2)C1	none (no result: NRP1-CendR mod)
COc1ccccc1COC(=O)c1cccc(S(=O)(=O)N2CCCC2)c1	PLCb3 inh 11, PLC-gamma1 inh 10 | PLCg1 ctr 11 | PLCb3 confirm 14
O=C(N/N=C/C(Cl)=C/c1ccc([N+](=O)[O-])cc1)C(=O)Nc1cccc(C(=O)O)c1	PLC-gamma1 inh 13 | PLCg1 ctr inactive | PLCb3 confirm inactive
O=C(CS(=O)c1ccc(F)cc1)Nc1ccccc1Cl (configuration not stated)	PLC-gamma1 inh 10.0 | PLCg1 ctr inactive | PLCb3 confirm inactive
O=C(O)CCC(=O)N1CCc2cc(S(=O)(=O)N(CCc3ccccc3)Cc3ccccc3)ccc21	PLC-gamma1 inh 10 | PLCg1 ctr inactive | PLCb3 confirm inactive
COc1ccc(OC)c(NC(=O)C(CC(=O)O)Cc2ccc(Cl)cc2)c1 (configuration not stated)	none
O=C(C1CCN(c2ncnc3c2sc2cccc(F)c23)CC1)N1CCN(Cc2ccc(F)cc2)CC1	none (no result: NRP1-CendR mod)
Cc1onc(-c2ccccc2Cl)c1C(=O)N1CCOC12CCCCC2	PLCb3 inh 11 | PLCg1 ctr inactive | PLCb3 confirm inactive
COc1ccc(S(=O)(=O)N2CCC(N3CCCCC3)CC2)cc1	PLC-gamma1 inh 9.7 | PLCg1 ctr inactive | PLCb3 confirm inactive
O=C(NCc1ccccc1Cl)c1ccc(CS(=O)Cc2ccc(Cl)cc2)o1 (configuration not stated)	PLC-gamma1 inh 9.5 | PLCg1 ctr inactive | PLCb3 confirm inactive
CC(=O)c1c(C)[nH]c(C(=O)Nc2ccccc2C)c1C	none (no result: NRP1-CendR mod, KLK7 zymogen act)
